22 compounds from ChEMBL document CHEMBL4428107 (Bioorg Med Chem, 2016) can be followed below.

SMILES strings stand for the structures.

One series relates to HuT78. The experiment in a line: Antiproliferative activity against human HUT78 cells assessed as reduction in cell viability after 70 hrs by Quanti-blue assay. Particulars: Homo sapiens, HuT78, 70 h. In kind it is functional. The essentials:
(§1)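 Quanti-Blue viability kit. HuT-78 and Molt-4 cells were grown in RPMI-1640 and seeded at 10^5 cells/mL. Compounds were screened at 50 μM for 70 h, with detection reagent present for the final 2 h. Fluorescence was read at ex 530/em 590 nm. IC50 from dose-response came from linear regression. Three independent runs.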

The next series has as its target Histone deacetylase 2 (Homo sapiens, UniProt Q92769). The experiment in a line: Inhibition of full length recombinant human HDAC2 expressed in baculovirus expression system using fluorogenic peptide RHKK(Ac) as substrate by fluorescence assay.
The next series concerns MDA-MB-231. Nature of the series: Antiproliferative activity against human MDA-MB-231 cells assessed as reduction in cell viability after 72 hrs by MTS-PMS assay. Particulars: MDA-MB-231, 72 h. It is filed as functional. The essentials: (§2)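 MTS-PMS viability test. Cells were seeded at 3,000/well and left 24 h at 37 °C, 5% CO2, then exposed to compound for 72 h. Screening was at 50 μM for HCT116 and MCF-7 and […], with final DMSO ≤1%. MTS:PMS was mixed 20:1, added for 3 h, and absorbance read at 490 nm. At least two independent runs were done, each in triplicate.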
In general terms: Tetrazolium dyes change colour on reduction, which living cells bring about.

The nature of series [1]: Antiproliferative activity against human PBMC assessed as reduction in cell viability after 70 hrs by Quanti-blue assay. In kind it is cell-based. The essentials: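 QB fluorescence viability assay; hPBMCs purified by density centrifugation from purchased human blood, stored frozen, resuspended in RPMI-1640 with 10% heat-inactivated FBS, HEPES, pyruvate, non-essential amino acids and BME; seeded at 10^6 cells/mL. Compounds at 50 μM, 70 h plus 2 h with detection reagent; λex 530/λem 590 nm. Three independent repeats.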

Series [2] is described as follows: Immunomodulatory activity in human TALL-104 cells assessed as effect on degranulation by measuring augmentation of CD3-stimulated anti-LAMP fluorescence at 100 uM preincubated for 30 mins followed by anti-LAMP addition and incubated for 50 mins in the dark by flow cytometric analysis relative to control. It is filed as functional.
The next series relates to MCF7. The experiment in a line: Antiproliferative activity against human MCF7 cells assessed as reduction in cell viability after 72 hrs by MTS-PMS assay. Particulars: MCF7, 72 h.
For the next series, the system named is MOLT-4. The experiment in a line: Antiproliferative activity against human MOLT4 cells assessed as reduction in cell viability after 70 hrs by Quanti-blue assay. The following applies: Homo sapiens, MOLT-4, 70 h. It is filed as functional. The essentials: as §1
The subject of a further series is HCT-116. Nature of the series: Antiproliferative activity against human HCT116 cells assessed as reduction in cell viability after 72 hrs by MTS-PMS assay. In kind it is functional. The following applies: Homo sapiens, HCT-116, 72 h. The essentials:
as §2

Chain of Histone deacetylase 2 (Q92769 whole entry): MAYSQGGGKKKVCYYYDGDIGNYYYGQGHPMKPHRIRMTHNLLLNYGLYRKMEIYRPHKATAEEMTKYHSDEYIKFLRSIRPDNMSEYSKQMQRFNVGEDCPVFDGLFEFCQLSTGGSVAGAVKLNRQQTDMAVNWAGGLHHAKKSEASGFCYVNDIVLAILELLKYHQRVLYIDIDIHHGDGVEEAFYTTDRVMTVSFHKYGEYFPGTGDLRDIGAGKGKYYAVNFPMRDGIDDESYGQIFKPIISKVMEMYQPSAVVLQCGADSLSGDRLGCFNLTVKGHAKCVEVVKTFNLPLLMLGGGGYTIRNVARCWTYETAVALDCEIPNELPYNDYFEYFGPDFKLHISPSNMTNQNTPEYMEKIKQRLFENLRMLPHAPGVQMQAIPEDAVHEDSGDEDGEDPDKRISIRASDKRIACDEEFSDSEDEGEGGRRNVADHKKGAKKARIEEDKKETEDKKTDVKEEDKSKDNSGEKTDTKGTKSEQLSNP

For orientation: GI50 means the concentration that inhibits growth by half. A word on the IC50: it is the concentration at which inhibition is half-maximal. In the case of `O=C(CCCNC(=O)OCc1ccccc1)NCCc1ccccc1`, the GI50 in the series with HuT78, with MDA-MB-231, with MCF7, in the series on MOLT-4 and with HCT-116 was over 50 µM in each case. Also, the 50% inhibitory concentration (IC50) on Histone deacetylase 2 was over 1 µM. Besides, in series [1], the GI50 at 70 h is over 50 µM. Moreover, the Activity in series [2] is 79%.
In the case of `O=C(CCCNC(=O)c1ccccc1)NCCc1ccccc1`, the GI50 with HuT78, in the series with MDA-MB-231, in the series on MCF7, in the series on MOLT-4 and in the series with HCT-116 was over 50 µM throughout. Also, at Histone deacetylase 2, the concentration for half-maximal inhibition (IC50) was over 1 µM. Also, the concentration for 50% growth inhibition (GI50) at 70 h in series [1] was over 50 µM. For the same compound, the Activity in series [2] was 85%.
Turning to `CCOC(=O)NCCCC(=O)Nc1nc(-c2cccc([N+](=O)[O-])c2)cs1`, the GI50 in the series with HuT78, in the series with MDA-MB-231, with MCF7, in the series with MOLT-4 and in the series on HCT-116 was over 50 µM throughout. At Histone deacetylase 2, the IC50 was over 1 µM. The GI50 at 70 h in series [1] is over 50 µM. In addition, the Activity in series [2] turned out to be 58%.
Turning to `CCOC(=O)NCCCC(=O)NCCc1ccc(Cl)cc1`, the GI50 in the series on HuT78, with MDA-MB-231, in the series with MCF7, in the series with MOLT-4 and in the series on HCT-116 was over 50 µM throughout. Moreover, the IC50 at Histone deacetylase 2 is over 1 µM. Further, in series [1], the GI50 at 70 h is over 50 µM. In series [2], the Activity was determined as 85%.
Take `CC(C)(C)OC(=O)NCCCC(=O)NCCc1ccccc1`: the GI50 in the series on HuT78, in the series on MDA-MB-231, in the series with MCF7, in the series on MOLT-4 and with HCT-116 was over 50 µM throughout. Besides, the IC50 at Histone deacetylase 2 is over 1 µM. In addition, the GI50 at 70 h in series [1] is over 50 µM. Moreover, in series [2], the Activity is recorded as 82%.
For `CCOC(=O)NCCCC(=O)NCCc1cccc(F)c1`, the GI50 in the series on HuT78, in the series with MDA-MB-231, in the series on MCF7, in the series with MOLT-4 and in the series with HCT-116 was over 50 µM throughout. Further, the half-maximal inhibitory concentration (IC50) at Histone deacetylase 2 is over 1 µM. Besides, the GI50 at 70 h in series [1] is over 50 µM. The Activity in series [2] came out at 90%.
With `CCOC(=O)NCCCC(=O)NCCC(C)C`, the GI50 in the series with HuT78, with MDA-MB-231, in the series with MCF7, with MOLT-4 and in the series with HCT-116 was over 50 µM throughout. Moreover, the half-maximal inhibitory concentration (IC50) on Histone deacetylase 2 is over 1 µM. For the same compound, the GI50 at 70 h in series [1] was over 50 µM. The Activity in series [2] was determined as 88%.
Consider `CC(=O)SCCC(=O)NCCCC(=O)NCCc1ccccc1`, for which the 50% growth inhibitory concentration (GI50) in the series with HuT78, in the series with MDA-MB-231, in the series with MCF7, in the series with MOLT-4 and with HCT-116 was over 50 µM in each case. Besides, the IC50 at Histone deacetylase 2 is over 1 µM. Moreover, the GI50 at 70 h in series [1] is over 50 µM. In addition, the Activity in series [2] is 77%.
On to `CCOC(=O)NCCCCCC(=O)Nc1ccccc1`, for which the GI50 in the series with HuT78, with MDA-MB-231, with MCF7, with MOLT-4 and in the series with HCT-116 was over 50 µM in each case. For the same compound, the IC50 on Histone deacetylase 2 was over 1 µM. Moreover, the concentration for 50% growth inhibition (GI50) at 70 h in series [1] was over 50 µM.
As to `C=CCOC(=O)NCCCC(=O)NCCc1ccccc1`, the GI50 in the series on HuT78, in the series with MDA-MB-231, in the series with MCF7, in the series with MOLT-4 and with HCT-116 was over 50 µM throughout. Moreover, the IC50 at Histone deacetylase 2 was over 1 µM. For the same compound, in series [1], the GI50 at 70 h is over 50 µM. Moreover, the Activity in series [2] was determined as 87%.
On to `CCCOC(=O)NCCCC(=O)NCCc1ccccc1`, for which the GI50 with HuT78, in the series on MDA-MB-231, in the series on MCF7, in the series with MOLT-4 and with HCT-116 was over 50 µM throughout. The IC50 on Histone deacetylase 2 is over 1 µM. For the same compound, in series [1], the GI50 at 70 h is over 50 µM. The Activity in series [2] is listed as 94%.
With `CCNC(=O)OCCCC(=O)NCCc1ccccc1`, the GI50 in the series with HuT78, with MDA-MB-231, with MCF7, in the series on MOLT-4 and in the series with HCT-116 was over 50 µM throughout. In addition, the IC50 on Histone deacetylase 2 is over 1 µM. In series [1], the 50% growth inhibitory concentration (GI50) at 70 h was over 50 µM. The Activity in series [2] amounted to 100%.
As for `CCSC(=O)NCCCC(=O)NCCc1ccccc1`, the GI50 in the series with HuT78, with MDA-MB-231, in the series with MCF7, in the series with MOLT-4 and with HCT-116 was over 50 µM in each case. At Histone deacetylase 2, the IC50 is over 1 µM. Moreover, the GI50 at 70 h in series [1] was over 50 µM. Also, the Activity in series [2] is reported as 76%.
As to `CC(=O)NCCCC(=O)NCCc1ccccc1`, the GI50 in the series with HuT78, in the series with MDA-MB-231, in the series on MCF7, in the series on MOLT-4 and in the series on HCT-116 was over 50 µM throughout. For the same compound, the IC50 at Histone deacetylase 2 is over 1 µM. In addition, in series [1], the GI50 at 70 h is over 50 µM. Further, the Activity in series [2] worked out at 83%.
For the compound `O=C(CCCNC(=O)N1CCCC1=O)NCCc1ccccc1`, the GI50 with HuT78, with MDA-MB-231, with MCF7, with MOLT-4 and in the series with HCT-116 was over 50 µM in each case. For the same compound, the IC50 on Histone deacetylase 2 is over 1 µM. For the same compound, the GI50 at 70 h in series [1] was over 50 µM. Further, in series [2], the Activity stood at 95%.
In the case of `CCOC(=O)NCC(=O)NCCc1ccccc1`, the GI50 with HuT78, in the series on MDA-MB-231, with MCF7, in the series with MOLT-4 and in the series with HCT-116 was over 50 µM each time. The IC50 on Histone deacetylase 2 was over 1 µM. Moreover, in series [1], the concentration for 50% growth inhibition (GI50) at 70 h was over 50 µM. Besides, the Activity in series [2] is on record as 86%.
For `CCOC(=O)NCCCC(=O)OCCc1ccccc1`, the GI50 in the series with HuT78, with MDA-MB-231, in the series on MCF7, with MOLT-4 and in the series on HCT-116 was over 50 µM in each case. For the same compound, at Histone deacetylase 2, the IC50 was over 1 µM. Besides, the GI50 at 70 h in series [1] is over 50 µM. Moreover, the Activity in series [2] came to 88%.
In the case of `CCOC(=O)NCCCC(=O)NCCNC(=O)OC(C)(C)C`, the GI50 in the series with HuT78, with MDA-MB-231, in the series on MCF7, with MOLT-4 and with HCT-116 was over 50 µM in each case. The IC50 on Histone deacetylase 2 is over 1 µM. Moreover, the GI50 at 70 h in series [1] is over 50 µM. In series [2], the Activity was 95%.
In the case of `CCOC(=O)NCCCC(=O)Nc1nccs1`, the GI50 with HuT78, in the series on MDA-MB-231, in the series with MCF7, in the series on MOLT-4 and in the series on HCT-116 was over 50 µM throughout. The IC50 at Histone deacetylase 2 was over 1 µM. Further, in series [1], the concentration for 50% growth inhibition (GI50) at 70 h is over 50 µM. For the same compound, the Activity in series [2] turned out to be 91%.
On to `CCC(=O)NCCCC(=O)NCCc1ccccc1`, for which the GI50 in the series on HuT78, in the series with MCF7, in the series on MOLT-4 and in the series on HCT-116 was over 50 µM each time. For the same compound, at Histone deacetylase 2, the concentration for half-maximal inhibition (IC50) is over 1 µM. Moreover, the GI50 at 70 h in series [1] is over 50 µM. Further, the Activity in series [2] worked out at 91%.
For `COc1cccc2c1C(=O)c1c(O)c3c(c(O)c1C2=O)C[C@@](O)(C(=O)CO)C[C@@H]3O[C@H]1C[C@H](N)[C@H](O)[C@H](C)O1` [DOXORUBICIN], the values for the GI50 in the series with MDA-MB-231 and with HCT-116 were 10.7 µM and 21.4 µM, respectively.
For `O=C(CCCCCCC(=O)Nc1ccccc1)NO` [VORINOSTAT], the GI50 in the series on MCF7 was 29.1 µM.
